Measurements taken from the RNAGym collection of RNA variant scans (doi:10.1126/science.aae0568).
Variants at the floor of the assay were thinned out.

B1: tRNA (parent)
chain: GUUCCGUUGGCGUAAUGGUAACGCGUCUCCCUCCUAAGGAGAAGACUGCGGGUUCGAGUCCCGUACGGAACG

Variants of: B1
Assay: yeast fitness relative to wild type (ratio to wild type); higher = fitter; tRNA-Arg(CCU), competitive growth, 37 C, YPD
Procedure, shortened: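 The tRNA-Arg(CCU) gene variants were made by chemical synthesis with a 3% per-site mutation rate at 69 sites and inserted at the native genomic locus of Saccharomyces cerevisiae. After pooling, the strains were competed in YPD at 37°C for 24 hours in six parallel replicates. Gene amplicons from the start population and each end population were read by 100-nucleotide paired-end sequencing, and Darwinian fitness relative to wild type was taken from genotype frequency changes. Genotypes needed ≥ 100 starting reads, and estimates < 0.5 were set to 0.5.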

Variant | yeast fitness
C4G G10C G12C A21C G48C A57G G68C | 0.519
C4U A15C C30G G52A A65C | ≤ 0.5
C4G C33G A40G | 0.528
C4U A15U A20C G23A G50C | ≤ 0.5
C4G G18C A57C | ≤ 0.5
C4G G17C C33G U47A | 0.689
C4U A14U A69U | 0.651
C4U A21G | 1.1
C4U A15G G23C A37U | ≤ 0.5
C4U A36G A40C G44C | 0.596
C4U C5G C29U G63A A65G | 0.535
C4U A15U U28C | 0.55
C4U A20C U26G | 0.552
C4G U13G | 0.882
C4G U13C | 0.886
C4U A37U G52A | ≤ 0.5
C4U A70G | 0.941
C4G U13C C49U C60G A65U | ≤ 0.5
C4G U32C A45U | 0.537
C4G G9A C49A C55U | ≤ 0.5
C4U C5A G68C | 0.551
C4G G10C U35C G38U C46G | ≤ 0.5
C4G U32A | 0.864
C4G U32C | 0.944

Variant | yeast fitness
C4U A20G C30A | 0.81
C4G U26A C49U | ≤ 0.5
C4G U8C A15G C22G G23A C49A | ≤ 0.5
C4G U16A A43C | ≤ 0.5
C4G U35C C55G | ≤ 0.5
C4G C34U G41A | ≤ 0.5
C4G C33U | 0.708
C4U A20G U28C C31U G50C C55U C60G G63A C66U | 0.508
C4G U35C C55A A69U | ≤ 0.5
C4G C33U A37U G38A A42C | ≤ 0.5
C4U A37G G39C | ≤ 0.5
C4G U8G G9A C11U C34G C49U | ≤ 0.5
C4G G41A A45U G56C | ≤ 0.5
C4G U16A A36C | 0.579
C4U A21G C46A U64C | 0.676
C4G G17A C61U | 0.56
C4G U7C C27A A69U | 0.531
C4G G18A A57C | ≤ 0.5
C4G U13A G17C C30U | 0.657
C4U A20U C61G | ≤ 0.5
C4U A20G U32G A43C A45U | ≤ 0.5
C4G G17A G50A C55U G67C | ≤ 0.5
C4U C5G A15C A42C | ≤ 0.5
C4U A20U U35A G38A | ≤ 0.5

Variant | yeast fitness
C4G G9C C34A A40C | 0.538
C4G G25C A45C C46A | 0.619
C4U A14U | 0.611
C4G G9C C27A A36G C46A C55U A65C | ≤ 0.5
C4U A21U U26G G58A | 0.522
C4G U32G C33U A37U A65G | ≤ 0.5
C4G G17A A43U C60A | ≤ 0.5
C4U A14G C29A | ≤ 0.5
C4U A21U C55U | ≤ 0.5
C4G G9C C46A U59A U64A | ≤ 0.5
C4G U16C G44A G48A G50C C66G | ≤ 0.5
C4G C49U C66U | 0.681
C4G U59C A69C | 0.778
C4U C5G C29G C31G A37C G63A | 0.542
C4G C49G | 0.682
C4G C49U | 0.933
C4G C49A | 0.541
C4U A42C | 0.912
C4U A42G | 0.868
C4G G12A G52A | ≤ 0.5
C4U A14G C34A | ≤ 0.5
C4G C55A | 0.778
C4G C55G | 0.612
C4G U47G U59A C66A | ≤ 0.5

Variant | yeast fitness
C4G U28A G39A A65U G68A | ≤ 0.5
C4G C34U | 0.624
C4G C34G | 0.574
C4G G9A G50C | 0.642
C4U A36G G44C G63A | 0.572
C4U A20G A45U C61A C62U | 0.546
C4G C34G A43U A70C | ≤ 0.5
C4G G39C | 0.747
C4U A43G C49U G68A | ≤ 0.5
C4U A20U U53C G67C | ≤ 0.5
C4G C60U | 0.817
C4G U7C C27A U59G | 0.574
C4G U16C C31U A70U | ≤ 0.5
C4G G44A A45C G63A | ≤ 0.5
C4U A20U U47G G58A C62A | ≤ 0.5
C4U A15C G63A | ≤ 0.5
C4U A21G U32A A40C C46A | 0.769
C4U A15U G68A | ≤ 0.5
C4G U53C | 0.776
C4U A37C G50C A57G | ≤ 0.5
C4G U19G A69U | ≤ 0.5
C4U A15C A70U | 0.573
C4G G17A C55G A70U | ≤ 0.5
C4U A40G U53G A57C C60G A65U | 0.583

Variant | yeast fitness
C4U A21U C24U C27A A37C A40U G67C | ≤ 0.5
C4U A14C G39C | ≤ 0.5
C4G U7A C29U | 0.504
C4G G25A A45G | ≤ 0.5
C4G G17A C30U G56A | ≤ 0.5
C4U A15C C46U | 0.7
C4U A45U C66G | 0.598
C4U A21C G44A | ≤ 0.5
C4U A14G A45C G63C | ≤ 0.5
C4U C5A | 0.796
C4G U16A A36C A57C C61A U64C | ≤ 0.5
C4G G41A A45U | 0.537
C4G U13A C30G | ≤ 0.5
C4G U13G C66U | 0.564
C4G U7G A43C | 0.687
C4U A15U C66U | 0.649
C4U A21C C30A C31G U32C G41C C55U | ≤ 0.5
C4G G18C A37C A57C | ≤ 0.5
C4G U8G A42C C55U | ≤ 0.5
C4G G51C U54A | ≤ 0.5
C4U A20C C30A C55A G67A | 0.53
C4U A21G C22A C46A | 0.563
C4G G17C U59C | 0.746
C4U A40G A65U | 0.596

Variant | yeast fitness
C4G G6C G9A A20G C55A C61A | 0.615
C4G C34U G63A | ≤ 0.5
C4G U8C G18C A21C C55U | ≤ 0.5
C4G G9A U32C C33U | ≤ 0.5
C4G U7C A20G C27A U59G | ≤ 0.5
C4G U8C G51A C66A | ≤ 0.5
C4U C5G A45G | 0.634
C4U A15C C30G A69C A70G | ≤ 0.5
C4G G6A U64A | 0.651
C4U A20U C29U | ≤ 0.5
C4G U35C C49U | 0.533
C4G U26A | 0.796
C4G U26C | 0.993
C4G U26G | 0.856
C4G C34U C66G | ≤ 0.5
C4G U16G G48A A57G A69U | ≤ 0.5
C4G U8C G25A A42U A69C | ≤ 0.5
C4G U16A | 0.9
C4G U16C | 0.806
C4G U13A C33G A36G | ≤ 0.5
C4G U13A G63A | ≤ 0.5
C4U A37U C66A | 0.542
C4G G6A U47G | ≤ 0.5
C4G G6A U47A | 0.61

Variant | yeast fitness
C4G U53A G63C | ≤ 0.5
C4G C49G G56U U64C A65C A70C | 0.635
C4U A20C C46U A70G | ≤ 0.5
C4U A21C A57U | ≤ 0.5
C4G G56C A70G | ≤ 0.5
C4G U8A G12A G58A | ≤ 0.5
C4G G50A G56A | 0.727
C4G G6C C34G A42G C46G | ≤ 0.5
C4G G12C C33G G44C | ≤ 0.5
C4G U7G G63C | 0.521
C4G G17C A43C G51A | ≤ 0.5
C4U A43C A65U | 0.75
C4G U8A C31G | ≤ 0.5
C4G G9A G39A | 0.576
C4G G10C | 0.659
C4G U47C U59G | ≤ 0.5
C4U A20U C46A | 1.02
C4G U7A U19C A20C C24U U53C | ≤ 0.5
C4G G6A C24U A40U C49A | ≤ 0.5
C4G U8C U16A A21C C24G A45C G48A G67A | 0.53
C4G G10A U13A U26G C27G C29U C33U U53C C61U | ≤ 0.5
C4U A36C | 0.542
C4U A14G A20C C34U C55U | ≤ 0.5
